In assay [1] the test system is Splenocyte. The assay is described as follows: Stimulation of IL4 secretion from C57BL/6 mouse splenocytes at 125 ng/mL after 72 hrs relative to alphaGalCer. In kind it is functional. The method, boiled down:
(§1)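 Splenocytes from naive C57BL/6 mice were cultured with glycolipid at various concentrations for 72 h. IFN-γ and IL-4 in the supernatant were measured by ELISA and expressed as relative activities. Data are means ± SD of duplicates, representative of two experiments; significance by Student's t test.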

For assay [2], the system named is Mus musculus. The assay is described as follows: Elevation of IL4 in C57B/6 mouse at 1 ug, iv. In kind it is functional, organism-based. The method in brief: (§2)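 Naive C57BL/6 mice given glycolipid at 1 µg/mouse by intravenous injection; serum IFN-γ and IL-4 measured by ELISA at several time points after dosing. Data are means ± SD of three mice, representative of two separate experiments.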

The test system of assay [3] is Mus musculus. In words: Elevation of IFN-gamma in C57B/6 mouse at 1 ug, iv. The assay is classed as functional, organism-based. The method in brief:
as §2

Assay [4] has as its system Splenocyte. In words: Stimulation of IFN-gamma secretion from C57BL/6 mouse splenocytes at 125 ng/mL after 72 hrs. The assay is classed as functional. The method, boiled down:
as §1

The test system of assay [5] is Splenocyte. The assay is described as follows: Stimulation of IFN-gamma secretion from C57BL/6 mouse splenocytes at 32 ng/mL after 72 hrs. In kind it is functional. The method, boiled down: as §1
Assay [6] concerns Mus musculus. In words: Elevation of IL4 in C57B/6 mouse at 1 ug, iv after 2 hrs. The assay is classed as functional, organism-based. The method in brief: as §2
Assay [7] deals with Mus musculus. In words: Elevation of IFN-gamma in C57B/6 mouse at 1 ug, iv after 12 hrs. The assay is classed as functional, organism-based. The method, boiled down: as §2
Assay [8] relates to Splenocyte. The assay is described as follows: Stimulation of IL4 secretion from C57BL/6 mouse splenocytes at 125 ng/mL after 72 hrs. The assay is classed as functional. The method in brief: as §1
For assay [9], the system named is Splenocyte. The assay is described as follows: Stimulation of IL4 secretion from C57BL/6 mouse splenocytes at 32 ng/mL after 72 hrs. The assay is classed as functional. The method, boiled down: as §1
The test system of assay [10] is DN32.D3. The assay is described as follows: Stimulation of IL2 production in DN32.D3 cells at 32 ng/mL after 16 hrs. The conditions noted are these: Mus musculus. In kind it is functional, cell-based. The method, boiled down:
(§3)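 Rat basophilic leukemia cells transfected with mouse CD1d were pulsed with glycolipid at various concentrations for 4 h, then washed three times with PBS. They were co-cultured with DN32.D3 NKT hybridoma cells (Vα14+) for 16 h, and IL-2 in the supernatant was measured by ELISA. Data are means ± SD of duplicates, representative of two experiments.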

In assay [11] the test system is Splenocyte. In words: Stimulation of IL4 secretion from C57BL/6 mouse splenocytes at 32 ng/mL after 72 hrs relative to alphaGalCer. The assay is classed as functional. The method in brief:
as §1

Assay [12] concerns Splenocyte. In words: Stimulation of IFN-gamma secretion from C57BL/6 mouse splenocytes at 125 ng/mL after 72 hrs relative to alphaGalCer. The assay is classed as functional. The method, boiled down:
as §1

For assay [13], the system named is Splenocyte. In words: Stimulation of IFN-gamma secretion from C57BL/6 mouse splenocytes at 32 ng/mL after 72 hrs relative to alphaGalCer. The assay is classed as functional. The method in brief: as §1
Assay [14] relates to DN32.D3. In words: Stimulation of IL2 production in DN32.D3 cells at 500 ng/mL after 16 hrs. In kind it is functional, cell-based. The conditions noted are these: Mus musculus. The method in brief: as §3
Assay [15] deals with DN32.D3. In words: Stimulation of IL2 production in DN32.D3 cells after 16 hrs. The assay is classed as functional, cell-based. The conditions noted are these: Mus musculus. The method in brief: as §3

SMILES strings stand for the structures. The source made the active and inactive calls. The calls are words filed in the database; no cut-off is given here.

In the case of `CCCCCCCCCCCCCC[C@@H](O)[C@@H](O)[C@H](CO[C@H]1O[C@H](CO)[C@H](O)[C@H](O)[C@H]1O)n1cc(CCCCCCC)nn1`, the result with Splenocyte [1] was Active. For the same compound, the outcome in the assay on Mus musculus [2] and with Mus musculus [3] was inactive.
On to `CCCCCCCCCCCCCCCCCCCCCCCCCC(=O)N[C@@H](CO[C@H]1O[C@H](CO)[C@H](O)[C@H](O)[C@H]1O)[C@H](O)[C@H](O)CCCCCCCCCCCCCC` [RGI-7000], for which the Activity in the assay with Splenocyte [4] was determined as 12.8 ng/mL; with Splenocyte [5] it was 15.6 ng/mL; in the assay with Splenocyte [8], 0.9 ng/mL; with Splenocyte [9], 1.12 ng/mL. Besides, the result with Mus musculus [6] and in the assay on Mus musculus [7] was Active.
On to `CCCCCCCCCCCCCCCCCCCCCCCCc1cn([C@@H](CO[C@H]2O[C@H](CO)[C@H](O)[C@H](O)[C@H]2O)[C@H](O)[C@H](O)CCCCCCCCCCCCCC)nn1`, for which, in the assay with DN32.D3 [10], the result was Active. Moreover, the Activity with Splenocyte [1] is 1.09 ng/mL; with Splenocyte [11], 1.51 ng/mL; in the assay on Splenocyte [12], 11.5 ng/mL; with Splenocyte [13], 4.63 ng/mL.
`CCCCCCCCCCCCCC[C@@H](O)[C@@H](O)[C@H](CO[C@H]1O[C@H](CO)[C@H](O)[C@H](O)[C@H]1O)n1cc(CCCCCC)nn1`: the result in the assay on DN32.D3 [14], in the assay with Mus musculus [2] and in the assay with Mus musculus [3] was inactive.
Turning to `CCCCCCCCCCCCCCCCc1cn([C@@H](CO[C@H]2O[C@H](CO)[C@H](O)[C@H](O)[C@H]2O)[C@H](O)[C@H](O)CCCCCCCCCCCCCC)nn1`, the outcome in the assay with Mus musculus [2], with Mus musculus [3] and in the assay with DN32.D3 [15] was inactive.
Take `CCCCCCCCCCCCCCCCCCCCCCCc1cn([C@@H](CO[C@H]2O[C@H](CO)[C@H](O)[C@H](O)[C@H]2O)[C@H](O)[C@H](O)CCCCCCCCCCCCCC)nn1`: the outcome in the assay with Splenocyte [1] was Active.

For the origin of these results see ChEMBL document CHEMBL1141407, “Synthesis and evaluation of 1,2,3-triazole containing analogues of the immunostimulant alpha-GalCer” (2007).
